Data set [1] has as its target T1, 5-hydroxytryptamine receptor 6 (Homo sapiens, UniProt P50406). Description: Displacement of [3H]LSD from human cloned 5-HT6 receptor expressed in HeLa cells. The data set is classed as cell-based. Background: Displacement assays read how much labelled ligand stays bound in the presence of the test substance.
For data set [2], the target named is T1, 5-hydroxytryptamine receptor 6. As to the kind of experiment: Antagonist activity at human cloned 5-HT6 receptor expressed in HeLa cells assessed as inhibition of 5-HT-stimulated conversion of [alpha-33P]ATP to [33P]cAMP. It is filed as functional, cell-based.
Data set [3] in a line: Half life in human liver microsomes at 0.5 uM in presence of NADPH. It is filed as ADME. In outline:
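Test compound incubated with human liver microsomes (1 mg/ml) plus NADPH (1 mM) for 0–45 min. Reactions were stopped and parent remaining in supernatant was quantified by LC–MS/MS. T1/2 was taken from the plot of % remaining versus time. Omeprazole was run as a reference control.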
(In general: Liver microsomes are a subcellular fraction often used to study metabolism.)

A further data set relates to Brain. As to the kind of experiment: Drug uptake in rat brain at 10 mg/kg, ip. The data set is classed as ADME, organism-based. Also on record: dose 10 mg/kg, route intraperitoneal. Conditions: in vivo, read-out: Drug uptake. In outline:
(§1)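 Rats received a single intraperitoneal dose of 10 mg/kg. Brain and plasma drug levels were measured 30 minutes post-dose, and the brain/plasma ratio was derived from them.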

The nature of data set [4]: Permeability of the compound. It is filed as ADME. The note with it: not told; read-out: permeability.
Data set [5] can be described thus: Ratio of drug level in brain to plasma in rat at 10 mg/kg, ip. The data set is classed as ADME, organism-based. Also on record: dose 10 mg/kg, route intraperitoneal. Conditions: read-out: BPR. In outline: as §1
Data set [6] can be described thus: Oral bioavailability in rat. The note with it: in vivo. It is filed as ADME, organism-based.

The source made the active and inactive calls. The rule behind the calls is not given here.

Consider 35 compounds from ChEMBL document CHEMBL3112552, “Structure activity relationship studies of 3-arylsulfonyl-pyrido[1,2-a]pyrimidin-4-imines as potent 5-HT₆ antagonists” (Bioorg Med Chem, 2014).

T1 sequence (P50406 whole entry): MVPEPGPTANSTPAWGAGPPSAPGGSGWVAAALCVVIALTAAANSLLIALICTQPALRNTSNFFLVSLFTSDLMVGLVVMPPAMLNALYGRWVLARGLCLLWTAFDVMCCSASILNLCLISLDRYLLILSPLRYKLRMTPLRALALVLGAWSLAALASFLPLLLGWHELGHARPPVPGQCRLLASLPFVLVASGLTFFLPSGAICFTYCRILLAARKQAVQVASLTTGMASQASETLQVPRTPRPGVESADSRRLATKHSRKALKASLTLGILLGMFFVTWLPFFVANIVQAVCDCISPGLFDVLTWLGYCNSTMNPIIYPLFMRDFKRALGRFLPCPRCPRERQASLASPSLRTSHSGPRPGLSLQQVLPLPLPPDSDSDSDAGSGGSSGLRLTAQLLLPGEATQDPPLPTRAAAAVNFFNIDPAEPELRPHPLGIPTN

The IC50 is the midpoint of a concentration-inhibition curve. Read a high IC50 as a need for much substance. One may read the half-life as the time in which the quantity being followed falls by half. Take `CSc1nc2ccc(Br)cn2c(=N)c1S(=O)(=O)c1ccccc1`: the IC50 in data set [1] stood at 0.056 µM. In addition, the “antagonist activity (active/inactive call)” value in data set [2] was “Active”. Also, the half-life at 0.5 µM in data set [3] was found to be 7.5 min.
Turning to `COC(=O)c1ccc2nc(SC)c(S(=O)(=O)c3ccccc3)c(=N)n2c1`, the IC50 in data set [1] is 0.47 µM. In data set [2], the “antagonist activity (active/inactive call)” value is “Active”.
In data set [1], `CSc1nc2c3ccccc3ccn2c(=N)c1S(=O)(=O)c1ccccc1` gave an IC50 of 0.055 µM. Further, in data set [2], the “antagonist activity (active/inactive call)” value was “Active”. The half-life at 0.5 µM in data set [3] turned out to be 7.9 min.
`CCNc1nc2ccccn2c(=N)c1S(=O)(=O)c1ccccc1` registered an IC50 in data set [1] of 0.002 µM. The “antagonist activity (active/inactive call)” value in data set [2] was “Active”.
As to `CSc1nc2ccccn2/c(=N\C(C)=O)c1S(=O)(=O)c1ccccc1`, the IC50 in data set [1] worked out at 0.083 µM. Moreover, the “antagonist activity (active/inactive call)” value in data set [2] was “Active”. In addition, in data set [3], the half-life at 0.5 µM amounted to 43 min.
The like results for `CSc1nc2ccccn2c(=O)c1S(=O)(=O)c1ccccc1` were, in that order, 0.052 µM, “Active” and 40 min.
In the case of `CSc1nc2ccc(C)cn2c(=N)c1S(=O)(=O)c1ccccc1`, the IC50 in data set [1] was determined as 0.0013 µM. Moreover, in data set [2], the “antagonist activity (active/inactive call)” value was “Active”.
Compound `C/N=c1/c(S(=O)(=O)c2ccccc2)c(SC)nc2ccccn12` gave an IC50 in data set [1] of 0.12 µM. In addition, the “antagonist activity (active/inactive call)” value in data set [2] was “Active”. Besides, the half-life at 0.5 µM in data set [3] was 2.8 min.
As to `COc1nc2ccccn2c(=N)c1S(=O)(=O)c1ccccc1`, the IC50 in data set [1] worked out at 0.021 µM. Besides, the “antagonist activity (active/inactive call)” value in data set [2] is “Active”. Moreover, the half-life at 0.5 µM in data set [3] was 13.7 min.
In data set [1], `CCCc1ccn2c(=N)c(S(=O)(=O)c3ccccc3)c(SC)nc2c1` returned an IC50 of 0.7 µM. The “antagonist activity (active/inactive call)” value in data set [2] is “Active”.
The like results for `CSc1nc2c3ncccc3ccn2c(=N)c1S(=O)(=O)c1ccccc1` were, in that order, 0.057 µM and “Active”.
As for `CSc1nc2ccccn2c(=N)c1S(=O)(=O)c1ccc(C(C)(C)C)cc1`, the half-maximal inhibitory concentration (IC50) in data set [1] is 0.065 µM. The “antagonist activity (active/inactive call)” value in data set [2] is “Active”. Moreover, the half-life at 0.5 µM in data set [3] amounted to 3.9 min.
As to `CSc1nc2ccccn2c(=N)c1S(=O)(=O)c1ccc(F)cc1`, the concentration for half-maximal inhibition (IC50) in data set [1] was 0.022 µM. The “antagonist activity (active/inactive call)” value in data set [2] is “Active”. Also, the half-life at 0.5 µM in data set [3] came to 3.1 min.
Turning to `CSc1nc2c(Cc3ccccc3)cccn2c(=N)c1S(=O)(=O)c1ccccc1`, in data set [1], the 50% inhibitory concentration (IC50) stood at 0.33 µM. The “antagonist activity (active/inactive call)” value in data set [2] is “Active”. Besides, in data set [3], the half-life at 0.5 µM came out at 5.5 min.
In data set [1], `CSc1nc2ccccn2c(=N)c1S(=O)(=O)c1ccc(OC(F)(F)F)cc1` yielded an IC50 of 0.42 µM. Further, the “antagonist activity (active/inactive call)” value in data set [2] was “Active”. In data set [3], the half-life at 0.5 µM was found to be 2.8 min.
`CSc1nc2ccc(C(N)=O)cn2c(=N)c1S(=O)(=O)c1ccccc1` returned a half-maximal inhibitory concentration (IC50) in data set [1] of 0.0088 µM. The “antagonist activity (active/inactive call)” value in data set [2] was “Active”.
The like results for `N=c1c(S(=O)(=O)c2ccccc2)c(NCCO)nc2ccccn12` were, in that order, 0.042 µM and “Active”.
The like results for `CSc1nc2c(C)cccn2c(=N)c1S(=O)(=O)c1ccccc1` were, in that order, 0.0034 µM and “Active”.
Consider `COc1ccc2[nH]c([S+]([O-])Cc3ncc(C)c(OC)c3C)nc2c1` (stereo unspecified) [OMEPRAZOLE], for which, in data set [3], the half-life at 0.5 µM amounted to 26 min.
In data set [1], `CSc1nc2ccccn2c(=N)c1S(=O)(=O)c1ccccc1Cl` had an IC50 of 0.011 µM. The “antagonist activity (active/inactive call)” value in data set [2] is “Active”.
The like results for `CSc1nc2c(C)cc(Br)cn2c(=N)c1S(=O)(=O)c1ccccc1` were, in that order, 0.012 µM and “Active”.
Consider `Cc1ccc(Nc2nc3ccc(C)cn3c(=N)c2S(=O)(=O)c2ccccc2)nc1`, for which the half-maximal inhibitory concentration (IC50) in data set [1] came to 0.06 µM. Moreover, in data set [2], the “antagonist activity (active/inactive call)” value is “Active”.
By bioavailability is commonly meant the share of a dose that reaches the circulation, judged against a reference dose that is usually intravenous. Lower therefore signals poor availability. Turning to `CSc1nc2ccccn2c(=N)c1S(=O)(=O)c1ccccc1`, the concentration with Brain is 1900 nM. In addition, the Papp in data set [4] turned out to be 17 ×10⁻⁶ cm/s. For the same compound, in data set [2], the “antagonist activity (active/inactive call)” value was “Active”. Further, the Kp in data set [5] came to 1.2. Moreover, the half-life at 0.5 µM in data set [3] was 5.2 min. The compound also yielded a bioavailability in data set [6] of under 1%.
In turn, `CSc1nc2cc(C)ccn2c(=N)c1S(=O)(=O)c1ccccc1` gave an IC50 in data set [1] of 0.041 µM. Further, in data set [2], the “antagonist activity (active/inactive call)” value is “Active”.
The compound `CSc1nc2c(Br)cc(C)cn2c(=N)c1S(=O)(=O)c1ccccc1` had an IC50 in data set [1] of 0.126 µM. In data set [2], the “antagonist activity (active/inactive call)” value is “Active”.
With `CSc1nc2ccccn2c(=N)c1S(=O)(=O)c1ccc(Cl)c(Cl)c1`, the IC50 in data set [1] was determined as 0.018 µM. Moreover, the “antagonist activity (active/inactive call)” value in data set [2] was “Active”. Besides, the half-life at 0.5 µM in data set [3] is 3.1 min.
In data set [1], `CSc1nc2ccc(Cl)cn2c(=N)c1S(=O)(=O)c1ccccc1` registered a half-inhibitory concentration (IC50) of 0.028 µM. Also, the “antagonist activity (active/inactive call)” value in data set [2] was “Active”.
`CSc1nc2c(C)cc(Cc3ccccc3)cn2c(=N)c1S(=O)(=O)c1ccccc1`: the IC50 in data set [1] was 0.06 µM. In addition, the “antagonist activity (active/inactive call)” value in data set [2] was “Active”.
The like results for `CSc1nc2ccccn2c(=N)c1S(=O)(=O)c1ccc2ccccc2c1` were, in that order, 0.059 µM and “Active”.
As for `CNc1nc2ccccn2c(=N)c1S(=O)(=O)c1ccccc1`, in data set [1], the IC50 is 0.0024 µM. In addition, the “antagonist activity (active/inactive call)” value in data set [2] was “Active”. Moreover, in data set [3], the half-life at 0.5 µM is 7.2 min.
In data set [1], `CCOc1nc2ccccn2c(=N)c1S(=O)(=O)c1ccccc1` showed an IC50 of 0.012 µM. Also, the “antagonist activity (active/inactive call)” value in data set [2] was “Active”.
On to `CSc1nc2ccc(F)cn2c(=N)c1S(=O)(=O)c1ccccc1`, for which, in data set [1], the IC50 is 0.028 µM. For the same compound, in data set [2], the “antagonist activity (active/inactive call)” value was “Active”.
The like results for `C[S+]([O-])c1nc2ccccn2c(=N)c1S(=O)(=O)c1ccccc1` (stereo unspecified) were, in that order, 0.25 µM and “Active”.
In turn, `CSc1nc2ccccn2c(=N)c1S(=O)(=O)c1cc(C)c(Cl)cc1C` came in with an IC50 in data set [1] of 0.05 µM. Further, the “antagonist activity (active/inactive call)” value in data set [2] was “Active”. Also, in data set [3], the half-life at 0.5 µM was found to be 4.1 min.
With `CCc1ccn2c(=N)c(S(=O)(=O)c3ccccc3)c(SC)nc2c1`, the IC50 in data set [1] stood at 0.08 µM. Further, the “antagonist activity (active/inactive call)” value in data set [2] was “Active”.
